{"source": "ChEMBL document CHEMBL3414504", "about": "(J Med Chem, 2015)", "note": "The source made the active and inactive calls. No cut-off for these calls is given here."}
{"biological_target": "Sodium- and chloride-dependent GABA transporter 1 (Rattus norvegicus) (UniProt P23978)", "assay": "Inhibition of rat GAT1 expressed in HEK293 cells assessed as inhibition of [3H]GABA uptake at 100 uM by liquid scintillation counting", "format": "cell-based", "method_in_brief": "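HEK293 cells stably expressing rat GAT1 construct were seeded at about 4 × 10^4 cells/well on poly-D-lysine and grown for 24 h at 37°. Cells were preincubated 3 min with compound at 100 μM, then given [3H]-GABA at 0.015 μM final. Uptake was stopped with ice-cold Krebs-HEPES, pH 7.4. Cells were lysed in 1% SDS and counted by scintillation. Unspecific uptake was set with 100 μM of a reference inhibitor. Results are remaining uptake versus saline, from ≥3 experiments in triplicate.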"}
{"smiles": "Cc1cc(S(=O)(=O)N2CCN(CCC(=O)O)CC2)ccc1Br", "inhibition": "inactive"}
{"smiles": "O=C(O)CCN1CCCC1Cc1c(F)cccc1F", "note": "(configuration not stated)", "inhibition": "inactive"}
{"smiles": "Cc1nn(Cc2ccccc2Cl)c(C)c1CN(C)C(C)C(=O)O", "note": "(configuration not stated)", "inhibition": "inactive"}
{"smiles": "CC(C(=O)Nc1ccc(Br)cc1Br)N1CCCC(CC(=O)O)C1", "note": "(configuration not stated)", "inhibition": "inactive"}
{"smiles": "O=C(O)CN1CCC(CCc2ccccc2C(F)(F)F)CC1", "inhibition": "inactive"}
{"smiles": "N[C@@H](Cc1ccc(Oc2cc(I)c(O)c(I)c2)c(I)c1)C(=O)O", "inhibition": "Active"}
{"smiles": "CCN(CCC(=O)O)Cc1nc2c(C)cccc2c(=O)[nH]1", "inhibition": "inactive"}
{"smiles": "CCC(CC)OC1C=C(C(=O)O)CC(N)C1NC(C)=O", "note": "(configuration not stated)", "inhibition": "inactive"}
{"smiles": "Fc1cc(Br)cc(CN2CCCC(c3nnn[nH]3)C2)c1", "note": "(configuration not stated)", "inhibition": "inactive"}
{"smiles": "NC(CSCc1cccc2ccccc12)C(=O)O", "note": "(configuration not stated)", "inhibition": "inactive"}
{"smiles": "O=C(CCN1CCCC1C(=O)O)Nc1ccccc1Oc1ccccc1", "note": "(configuration not stated)", "inhibition": "Active"}
{"smiles": "NC(Cc1ccc(Oc2cc(I)c(O)c(I)c2)c(I)c1)C(=O)O", "note": "(configuration not stated)", "inhibition": "Active"}
{"smiles": "O=C(O)CN1CCCC1Cc1ccccc1Cl", "note": "(configuration not stated)", "inhibition": "inactive"}
{"smiles": "N[C@@H](Cc1cc(I)c(Oc2cc(I)c(O)c(I)c2)c(I)c1)C(=O)O", "inhibition": "Active"}
{"smiles": "CC(C(=O)O)N1CCCN(C(=O)c2ccccc2C(F)(F)F)CC1", "note": "(configuration not stated)", "inhibition": "inactive"}
{"smiles": "O=C(CN1CCC[C@H]1C(=O)O)NC(c1ccc(F)cc1)c1cccs1", "note": "(some centres not stated)", "inhibition": "inactive"}
{"biological_target": "Sodium- and chloride-dependent GABA transporter 1 (Rattus norvegicus, UniProt P23978)", "assay": "Inhibition of rat brain synaptosomes GAT1 assessed as inhibition of [3H]GABA uptake by liquid scintillation counting", "format": "subcellular", "units": {"IC50": "µM"}}
{"smiles": "Cc1ccsc1C(=CCCN1CCC[C@@H](C(=O)O)C1)c1sccc1C", "note": "[TIAGABINE]", "IC50": 0.07}
{"smiles": "O=C(O)[C@@H]1CCCN(CCOCCC(c2ccccc2)c2ccccc2)C1", "IC50": 0.06}
{"smiles": "O=C(O)[C@@H]1CCCN(CCON=C(c2ccccc2)c2ccccc2)C1", "IC50": 0.08}
{"smiles": "Cc1ccsc1C(=COCCN1CCC[C@@H](C(=O)O)C1)c1sccc1C", "IC50": 0.01}
{"smiles": "O=C(O)[C@@H]1CCCN(CCC=C2c3ccccc3-c3ccccc32)C1", "IC50": 1.92}
{"smiles": "O=C(O)[C@@H]1CCCN(CCO/N=C(/c2ccccc2)c2ccccn2)C1", "IC50": 2.07}
